First the molecules themselves.
T1: MjCobY (Methanocaldococcus jannaschii, UniProt Q58517, G153D)
T1 sequence (Q58517 1-196 G153D): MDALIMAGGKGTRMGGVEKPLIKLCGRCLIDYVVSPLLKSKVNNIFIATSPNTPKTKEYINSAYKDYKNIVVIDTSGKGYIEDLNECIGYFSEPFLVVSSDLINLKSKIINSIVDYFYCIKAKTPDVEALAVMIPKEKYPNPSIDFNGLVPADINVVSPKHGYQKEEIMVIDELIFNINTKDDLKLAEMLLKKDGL

B1: MjCobY^G8D (enzyme, Methanocaldococcus jannaschii, UniProt Q58517 1-196, looked up)
chain: MDALIMADGKGTRMGGVEKPLIKLCGRCLIDYVVSPLLKSKVNNIFIATSPNTPKTKEYINSAYKDYKNIVVIDTSGKGYIEDLNECIGYFSEPFLVVSSDLINLKSKIINSIVDYFYCIKAKTPDVEALAVMIPKEKYPNPSIDFNGLVPAGINVVSPKHGYQKEEIMVIDELIFNINTKDDLKLAEMLLKKDGL
B2: MjCobY Y80F (enzyme, Methanocaldococcus jannaschii, UniProt Q58517 1-196, looked up)
chain: MDALIMAGGKGTRMGGVEKPLIKLCGRCLIDYVVSPLLKSKVNNIFIATSPNTPKTKEYINSAYKDYKNIVVIDTSGKGFIEDLNECIGYFSEPFLVVSSDLINLKSKIINSIVDYFYCIKAKTPDVEALAVMIPKEKYPNPSIDFNGLVPAGINVVSPKHGYQKEEIMVIDELIFNINTKDDLKLAEMLLKKDGL
B3: MjCobY P54A (enzyme, Methanocaldococcus jannaschii, UniProt Q58517 1-196, looked up)
chain: MDALIMAGGKGTRMGGVEKPLIKLCGRCLIDYVVSPLLKSKVNNIFIATSPNTAKTKEYINSAYKDYKNIVVIDTSGKGYIEDLNECIGYFSEPFLVVSSDLINLKSKIINSIVDYFYCIKAKTPDVEALAVMIPKEKYPNPSIDFNGLVPAGINVVSPKHGYQKEEIMVIDELIFNINTKDDLKLAEMLLKKDGL
B4: MjCobY P94A (enzyme, Methanocaldococcus jannaschii, UniProt Q58517 1-196, looked up)
chain: MDALIMAGGKGTRMGGVEKPLIKLCGRCLIDYVVSPLLKSKVNNIFIATSPNTPKTKEYINSAYKDYKNIVVIDTSGKGYIEDLNECIGYFSEAFLVVSSDLINLKSKIINSIVDYFYCIKAKTPDVEALAVMIPKEKYPNPSIDFNGLVPAGINVVSPKHGYQKEEIMVIDELIFNINTKDDLKLAEMLLKKDGL
B5: MjCobY E18D (enzyme, Methanocaldococcus jannaschii, UniProt Q58517 1-196, looked up)
chain: MDALIMAGGKGTRMGGVDKPLIKLCGRCLIDYVVSPLLKSKVNNIFIATSPNTPKTKEYINSAYKDYKNIVVIDTSGKGYIEDLNECIGYFSEPFLVVSSDLINLKSKIINSIVDYFYCIKAKTPDVEALAVMIPKEKYPNPSIDFNGLVPAGINVVSPKHGYQKEEIMVIDELIFNINTKDDLKLAEMLLKKDGL
B6: MjCobY D101G (enzyme, Methanocaldococcus jannaschii, UniProt Q58517 1-196, looked up)
chain: MDALIMAGGKGTRMGGVEKPLIKLCGRCLIDYVVSPLLKSKVNNIFIATSPNTPKTKEYINSAYKDYKNIVVIDTSGKGYIEDLNECIGYFSEPFLVVSSGLINLKSKIINSIVDYFYCIKAKTPDVEALAVMIPKEKYPNPSIDFNGLVPAGINVVSPKHGYQKEEIMVIDELIFNINTKDDLKLAEMLLKKDGL
B7: MjCobY D83G (enzyme, Methanocaldococcus jannaschii, UniProt Q58517 1-196, looked up)
chain: MDALIMAGGKGTRMGGVEKPLIKLCGRCLIDYVVSPLLKSKVNNIFIATSPNTPKTKEYINSAYKDYKNIVVIDTSGKGYIEGLNECIGYFSEPFLVVSSDLINLKSKIINSIVDYFYCIKAKTPDVEALAVMIPKEKYPNPSIDFNGLVPAGINVVSPKHGYQKEEIMVIDELIFNINTKDDLKLAEMLLKKDGL
B8: MjCobY T53S (enzyme, Methanocaldococcus jannaschii, UniProt Q58517 1-196, looked up)
chain: MDALIMAGGKGTRMGGVEKPLIKLCGRCLIDYVVSPLLKSKVNNIFIATSPNSPKTKEYINSAYKDYKNIVVIDTSGKGYIEDLNECIGYFSEPFLVVSSDLINLKSKIINSIVDYFYCIKAKTPDVEALAVMIPKEKYPNPSIDFNGLVPAGINVVSPKHGYQKEEIMVIDELIFNINTKDDLKLAEMLLKKDGL
B9: MjCobY K19A (enzyme, Methanocaldococcus jannaschii, UniProt Q58517 1-196, looked up)
chain: MDALIMAGGKGTRMGGVEAPLIKLCGRCLIDYVVSPLLKSKVNNIFIATSPNTPKTKEYINSAYKDYKNIVVIDTSGKGYIEDLNECIGYFSEPFLVVSSDLINLKSKIINSIVDYFYCIKAKTPDVEALAVMIPKEKYPNPSIDFNGLVPAGINVVSPKHGYQKEEIMVIDELIFNINTKDDLKLAEMLLKKDGL
B10: MjCobY^G153D (enzyme, Methanocaldococcus jannaschii)
chain: MDALIMAGGKGTRMGGVEKPLIKLCGRCLIDYVVSPLLKSKVNNIFIATSPNTPKTKEYINSAYKDYKNIVVIDTSGKGYIEDLNECIGYFSEPFLVVSSDLINLKSKIINSIVDYFYCIKAKTPDVEALAVMIPKEKYPNPSIDFNGLVPADINVVSPKHGYQKEEIMVIDELIFNINTKDDLKLAEMLLKKDGL
B11: MjCobY R13A (enzyme, Methanocaldococcus jannaschii, UniProt Q58517 1-196, looked up)
chain: MDALIMAGGKGTAMGGVEKPLIKLCGRCLIDYVVSPLLKSKVNNIFIATSPNTPKTKEYINSAYKDYKNIVVIDTSGKGYIEDLNECIGYFSEPFLVVSSDLINLKSKIINSIVDYFYCIKAKTPDVEALAVMIPKEKYPNPSIDFNGLVPAGINVVSPKHGYQKEEIMVIDELIFNINTKDDLKLAEMLLKKDGL
B12: MjCobY P20A (enzyme, Methanocaldococcus jannaschii, UniProt Q58517 1-196, looked up)
chain: MDALIMAGGKGTRMGGVEKALIKLCGRCLIDYVVSPLLKSKVNNIFIATSPNTPKTKEYINSAYKDYKNIVVIDTSGKGYIEDLNECIGYFSEPFLVVSSDLINLKSKIINSIVDYFYCIKAKTPDVEALAVMIPKEKYPNPSIDFNGLVPAGINVVSPKHGYQKEEIMVIDELIFNINTKDDLKLAEMLLKKDGL

The first series concerns the target T1, MjCobY. Nature of the series: isothermal titration calorimetry. The class given is binding. Summed up: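 Recombinant G153D variant purified by heat step (75°C, 15 min), ammonium sulfate, hydrophobic interaction, anion exchange and size-exclusion chromatography; dialysed at 4 °C against Tris-HCl 50 mM pH 8.0, NaCl 50 mM, MgCl2 10 mM, TCEP 4 mM. GTP in spent dialysate; 1 mM stock titrated by 27 injections into 18 µM protein dimers at 27 °C.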
For `Nc1nc2c(ncn2[C@@H]2O[C@H](COP(=O)(O)OP(=O)(O)OP(=O)(O)O)[C@@H](O)[C@H]2O)c(=O)[nH]1` [GTP], the equilibrium dissociation constant (Kd) turned out to be 400 ± 40 nM.

The next series deals with the molecule itself. Nature of the series: SEC.
Take B1: the “percent dimer (Monomer:Dimer Ratio)” value was found to be 67% and the “percent monomer (Monomer:Dimer Ratio)” value turned out to be 33%.
Regarding B2, the “percent dimer (Monomer:Dimer Ratio)” value amounted to 26% and the “percent monomer (Monomer:Dimer Ratio)” value worked out at 74%.
For B3, in that order: 50% and 50%.
As for B4, the “percent dimer (Monomer:Dimer Ratio)” value stood at 48% and the “percent monomer (Monomer:Dimer Ratio)” value came out at 52%.
For B5, in that order: 60% and 40%.
For the molecule B6, the “percent dimer (Monomer:Dimer Ratio)” value was 66% and the “percent monomer (Monomer:Dimer Ratio)” value came to 34%.
As to B7, the “percent dimer (Monomer:Dimer Ratio)” value was found to be 18% and the “percent monomer (Monomer:Dimer Ratio)” value was determined as 82%.
For B8, the “percent dimer (Monomer:Dimer Ratio)” value turned out to be 24% and the “percent monomer (Monomer:Dimer Ratio)” value came out at 76%.
With B9, the “percent dimer (Monomer:Dimer Ratio)” value was 64% and the “percent monomer (Monomer:Dimer Ratio)” value was found to be 36%.
For B10, in that order: 46% and 54%.
On to B11, for which the “percent dimer (Monomer:Dimer Ratio)” value is 86% and the “percent monomer (Monomer:Dimer Ratio)” value was 14%.
B12: the “percent dimer (Monomer:Dimer Ratio)” value came out at 37% and the “percent monomer (Monomer:Dimer Ratio)” value was 63%.
